In ChEMBL document CHEMBL4715770, “Inhibition of Low Molecular Weight Protein Tyrosine Phosphatase by an Induced-Fit Mechanism” (J Med Chem, 2016):
Calls of active or inactive are those of the source. No cut-off for these calls is given here.

Columns and labels:
[1] = biological target: T1, Low molecular weight phosphotyrosine protein phosphatase (Homo sapiens, UniProt P24666); assay: Inhibition of His-tagged LMW-PTP isoform A (unknown origin) expressed in Escherichia coli BL21 cells using para-nitrophenyl phosphate as substrate incubated for 5 to 10 mins by microplate reader based spectrophotometric analysis
T1 sequence (P24666 whole entry): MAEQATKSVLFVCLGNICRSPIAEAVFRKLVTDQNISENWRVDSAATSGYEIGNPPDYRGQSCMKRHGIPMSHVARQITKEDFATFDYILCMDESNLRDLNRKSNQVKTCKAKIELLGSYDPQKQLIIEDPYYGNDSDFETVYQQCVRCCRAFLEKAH

[2] = biological target: Low molecular weight phosphotyrosine protein phosphatase (Homo sapiens) (UniProt P24666); assay: Inhibition of LMW-PTP isoform A in human HepG2 cells assessed as increase in insulin-induced Akt phosphorylation at 16 uM pretreated for 2 hrs followed by insulin stimulation and measured after 30 mins by Western blot analysis; format: cell-based
How it was run: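 HepG2 cells in DMEM with 10% FBS at 37 °C and 5% CO2 were grown to 60-80% confluence and serum-starved overnight. They were given vehicle or compound for 2 h, then 50 nM insulin for 30 min. Lysates were run on 10% SDS-PAGE and immunoblotted for phospho-AKT and total AKT with ECL detection. Densitometric pAKT/AKT ratios were normalized to vehicle.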

[3] = biological target: T1, Low molecular weight phosphotyrosine protein phosphatase; assay: Competitive inhibition of His-tagged LMW-PTP isoform A (unknown origin) expressed in Escherichia coli BL21 cells using para-nitrophenyl phosphate as substrate by Lineweaver-Burk plot analysis
How it was run: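 Recombinant enzyme Ni-NTA purified (Tris pH 7.8, 500 mM NaCl, 250 mM imidazole elution), then Sephadex G75. pNPP hydrolysis in 50 mM 3,3-dimethylglutarate, pH 7.0, 25 °C. Enzyme added last to mixes of varied pNPP and inhibitor concentrations, 5-10 min, NaOH quench. p-nitrophenol read at 405 nm (ε 18,000 M-1cm-1), no-enzyme blank subtracted. Ki fitted by enzyme-kinetics regression.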

[4] = biological target: T1, Low molecular weight phosphotyrosine protein phosphatase; assay: Competitive inhibition of LMW-PTP isoform B (unknown origin) using para-nitrophenyl phosphate as substrate by Lineweaver-Burk plot analysis
How it was run: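 Recombinant His-tagged LMW-PTP from E. coli, Ni-NTA then Sephadex G75 purified. pNPP hydrolysis in 50 mM 3,3-dimethylglutarate buffer, pH 7.0, 25 °C. Reaction started by adding enzyme to mixes of varied pNPP and varied inhibitor concentrations, run 5-10 min, quenched with 5N NaOH. p-Nitrophenol read at 405 nm, blank without enzyme subtracted. Ki from enzyme-kinetics fitting.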

[5] = Inhibition of His-tagged PTP-H1 (unknown origin) expressed in Escherichia coli BL21 cells using para-nitrophenyl phosphate as substrate incubated for 5 to 10 mins by microplate reader based spectrophotometric analysis; parameters: species or system Homo sapiens
How it was run: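 Enzyme at 5-20 nM was added to substrate plus a range of inhibitor concentrations and run 5-10 min at room temperature. Quenched with 5N NaOH and p-nitrophenol read at 405 nm (ε 18,000 M-1cm-1), with a no-enzyme background correction. IC50 from curve fitting.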

[6] = biological target: T2, RNA polymerase II subunit A C-terminal domain phosphatase SSU72 (Homo sapiens, UniProt Q9NP77); assay: Inhibition of His-tagged SSu72 (unknown origin) expressed in Escherichia coli BL21 cells using para-nitrophenyl phosphate as substrate incubated for 5 to 10 mins by microplate reader based spectrophotometric analysis
T2 sequence (Q9NP77 whole entry): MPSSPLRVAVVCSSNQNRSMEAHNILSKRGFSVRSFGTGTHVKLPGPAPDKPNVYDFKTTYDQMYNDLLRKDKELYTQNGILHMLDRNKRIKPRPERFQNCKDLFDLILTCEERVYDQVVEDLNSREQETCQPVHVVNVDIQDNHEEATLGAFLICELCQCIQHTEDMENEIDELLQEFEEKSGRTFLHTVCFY

[7] = biological target: T3, Dual specificity protein phosphatase 23 (Homo sapiens, UniProt Q9BVJ7); assay: Inhibition of His-tagged VHZ (unknown origin) expressed in Escherichia coli BL21 cells using para-nitrophenyl phosphate as substrate incubated for 5 to 10 mins by microplate reader based spectrophotometric analysis
T3 sequence (Q9BVJ7 whole entry): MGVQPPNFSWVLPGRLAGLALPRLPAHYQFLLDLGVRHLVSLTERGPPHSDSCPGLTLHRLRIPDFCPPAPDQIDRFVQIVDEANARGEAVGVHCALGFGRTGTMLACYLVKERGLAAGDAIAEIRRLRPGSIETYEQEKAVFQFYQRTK

[8] = biological target: Tyrosine-protein phosphatase non-receptor type 13 (Homo sapiens, UniProt Q12923); assay: Inhibition of His-tagged FAP1 (unknown origin) expressed in Escherichia coli BL21 cells using para-nitrophenyl phosphate as substrate incubated for 5 to 10 mins by microplate reader based spectrophotometric analysis
Tyrosine-protein phosphatase non-receptor type 13, sequence (Q12923 whole entry): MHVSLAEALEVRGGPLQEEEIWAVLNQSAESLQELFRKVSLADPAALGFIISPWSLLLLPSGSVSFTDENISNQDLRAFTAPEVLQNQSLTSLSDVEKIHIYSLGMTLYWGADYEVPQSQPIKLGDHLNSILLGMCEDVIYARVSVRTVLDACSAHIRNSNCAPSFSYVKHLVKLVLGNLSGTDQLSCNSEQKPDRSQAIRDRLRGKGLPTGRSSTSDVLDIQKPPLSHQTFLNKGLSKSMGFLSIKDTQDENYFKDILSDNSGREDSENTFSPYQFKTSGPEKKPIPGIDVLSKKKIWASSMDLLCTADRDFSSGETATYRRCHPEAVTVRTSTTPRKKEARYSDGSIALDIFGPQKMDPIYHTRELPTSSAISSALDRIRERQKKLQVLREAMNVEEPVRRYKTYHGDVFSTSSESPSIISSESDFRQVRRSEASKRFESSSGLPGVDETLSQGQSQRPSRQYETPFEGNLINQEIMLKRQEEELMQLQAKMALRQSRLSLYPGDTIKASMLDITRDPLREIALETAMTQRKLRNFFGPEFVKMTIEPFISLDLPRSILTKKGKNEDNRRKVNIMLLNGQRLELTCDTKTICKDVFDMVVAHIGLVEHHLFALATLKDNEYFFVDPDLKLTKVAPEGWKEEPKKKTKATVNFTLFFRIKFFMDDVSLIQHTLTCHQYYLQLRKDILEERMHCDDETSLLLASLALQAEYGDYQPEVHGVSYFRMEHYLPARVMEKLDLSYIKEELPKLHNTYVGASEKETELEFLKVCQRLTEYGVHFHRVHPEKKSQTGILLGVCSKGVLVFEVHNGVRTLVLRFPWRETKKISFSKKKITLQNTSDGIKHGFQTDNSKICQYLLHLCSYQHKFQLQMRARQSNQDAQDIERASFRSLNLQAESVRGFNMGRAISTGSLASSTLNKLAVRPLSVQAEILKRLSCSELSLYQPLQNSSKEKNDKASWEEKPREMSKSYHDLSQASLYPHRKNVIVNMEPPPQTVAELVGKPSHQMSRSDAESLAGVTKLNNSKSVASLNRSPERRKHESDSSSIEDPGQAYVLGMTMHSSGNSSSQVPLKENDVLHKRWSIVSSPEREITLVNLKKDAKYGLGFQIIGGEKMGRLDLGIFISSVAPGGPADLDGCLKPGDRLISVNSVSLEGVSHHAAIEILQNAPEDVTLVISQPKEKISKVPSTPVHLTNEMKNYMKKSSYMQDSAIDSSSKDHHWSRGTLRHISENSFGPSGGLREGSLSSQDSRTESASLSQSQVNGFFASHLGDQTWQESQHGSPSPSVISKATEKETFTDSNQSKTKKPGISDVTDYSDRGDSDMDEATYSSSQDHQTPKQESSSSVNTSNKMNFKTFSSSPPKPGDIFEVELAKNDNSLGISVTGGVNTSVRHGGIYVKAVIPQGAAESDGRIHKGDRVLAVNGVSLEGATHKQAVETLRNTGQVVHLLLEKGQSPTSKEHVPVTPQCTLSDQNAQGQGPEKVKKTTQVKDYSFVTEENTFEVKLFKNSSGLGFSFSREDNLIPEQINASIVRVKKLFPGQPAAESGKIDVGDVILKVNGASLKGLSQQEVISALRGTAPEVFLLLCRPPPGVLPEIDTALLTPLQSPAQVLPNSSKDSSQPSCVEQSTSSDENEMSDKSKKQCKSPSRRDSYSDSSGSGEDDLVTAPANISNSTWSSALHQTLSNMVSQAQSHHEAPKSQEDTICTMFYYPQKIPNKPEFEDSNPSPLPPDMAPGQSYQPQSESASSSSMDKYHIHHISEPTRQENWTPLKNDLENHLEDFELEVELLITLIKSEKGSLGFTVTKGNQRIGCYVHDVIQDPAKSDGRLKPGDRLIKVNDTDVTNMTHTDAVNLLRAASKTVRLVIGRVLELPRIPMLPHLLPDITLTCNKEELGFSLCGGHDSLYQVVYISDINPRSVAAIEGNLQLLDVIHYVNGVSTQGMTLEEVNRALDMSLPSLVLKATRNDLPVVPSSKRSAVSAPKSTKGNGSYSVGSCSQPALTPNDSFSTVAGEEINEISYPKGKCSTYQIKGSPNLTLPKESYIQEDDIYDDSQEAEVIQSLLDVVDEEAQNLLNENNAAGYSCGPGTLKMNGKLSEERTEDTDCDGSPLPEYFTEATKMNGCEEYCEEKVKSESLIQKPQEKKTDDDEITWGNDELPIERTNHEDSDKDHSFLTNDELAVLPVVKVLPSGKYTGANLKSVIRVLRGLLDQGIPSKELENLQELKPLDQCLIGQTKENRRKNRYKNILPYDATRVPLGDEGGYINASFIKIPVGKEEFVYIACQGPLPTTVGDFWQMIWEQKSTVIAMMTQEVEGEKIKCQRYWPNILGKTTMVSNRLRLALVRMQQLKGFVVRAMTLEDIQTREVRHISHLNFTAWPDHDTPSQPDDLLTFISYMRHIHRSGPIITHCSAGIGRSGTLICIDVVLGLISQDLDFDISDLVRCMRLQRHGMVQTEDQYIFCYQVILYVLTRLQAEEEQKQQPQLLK

Compound | IC50 [1] | also measured
O=C(Cc1ccccc1)Nc1nc2ccc([N+](=O)[O-])cc2s1 | > 100 µM | inhibition [2]: inactive
CCCNC(=O)C(c1ccccc1)S(=O)(=O)O (stereo unspecified) | > 200 µM | –
O=C(Nc1nc2ccccc2s1)C(c1ccccc1F)S(=O)(=O)O (stereo unspecified) | > 200 µM | –
O=C(Nc1nc2ccccc2s1)C(c1ccc(Br)cc1)S(=O)(=O)O (stereo unspecified) | 106 µM | –
O=C(Nc1nc2ccccc2s1)C(c1ccccc1)S(=O)(=O)O (stereo unspecified) | – | Ki [3]: 3.2 µM; Ki [4]: 1.7 µM; IC50 [5]: > 200 µM; IC50 [6]: 69.9 µM
O=C(Nc1nccs1)C(c1ccccc1)S(=O)(=O)O (stereo unspecified) | 72 µM | –
O=C(Nc1cnc2ccccc2c1)C(c1ccccc1)S(=O)(=O)O (stereo unspecified) | – | IC50 [5]: > 200 µM; IC50 [7]: > 200 µM
Cc1ccc(C(C(=O)Nc2nc3ccccc3s2)S(=O)(=O)O)cc1 (stereo unspecified) | 91.4 µM | –
O=C(Nc1nc2ccccc2s1)C(c1cccc([N+](=O)[O-])c1)S(=O)(=O)O (stereo unspecified) | > 200 µM | –
O=C(Nc1nc2ccccc2s1)C(c1cccc(F)c1)S(=O)(=O)O (stereo unspecified) | 50 µM | –
O=C(Nc1nc2ccccc2s1)C(c1ccccc1Cl)S(=O)(=O)O (stereo unspecified) | > 200 µM | –
O=C(Nc1ccccc1)C(c1ccccc1)S(=O)(=O)O (stereo unspecified) | > 100 µM | –
CCOC(=O)c1ccc2nc(NC(=O)C(c3ccccc3)S(=O)(=O)O)sc2c1 (stereo unspecified) | 3.1 µM | –
Cc1ccccc1C(C(=O)Nc1nc2ccccc2s1)S(=O)(=O)O (stereo unspecified) | > 200 µM | –
O=C(Nc1ccc2nc(C(F)(F)F)[nH]c2c1)C(c1ccccc1)S(=O)(=O)O (stereo unspecified) | – | IC50 [5]: > 200 µM; IC50 [8]: > 200 µM
N#Cc1cccc(C(C(=O)Nc2nc3ccccc3s2)S(=O)(=O)O)c1 (stereo unspecified) | > 200 µM | –
Cc1cccc(C(C(=O)Nc2nc3ccccc3s2)S(=O)(=O)O)c1 (stereo unspecified) | > 200 µM | –
O=C(Nc1ccc(N2CCOCC2)cc1)C(c1ccccc1)S(=O)(=O)O (stereo unspecified) | – | IC50 [5]: > 200 µM; IC50 [7]: > 200 µM
O=C(Nc1nc2ccccc2s1)C(c1cccc(C(F)(F)F)c1)S(=O)(=O)O (stereo unspecified) | > 200 µM | –
